In the library only some 3.4% were active in any assay of this set; here they are far more common.
GPR7 antagonist: antagonists of human GPR7 (neuropeptides B/W receptor 1); GPR7-expressing cells, fluorescence antagonist assay; inhibition, % at 4.4 µM; 290,000 compounds, 1.1% hits; P48145; in the data active = inhibition above about 16%, passing the limit was not always enough;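 also: cells stimulated with the agonist NPW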
TRPML3 agonist: activates the human TRPML3 channel; Q8TDD5; HEK293 TRPML3-YFP, Fluo-8 calcium fluorescence; 100% = the carbachol control signal; activation, % at 3 µM; 220,000 compounds, 0.29% hits; AID 1448;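 active = activation above its plate's cutoff, the mean activation of the plate's test wells plus 3 SD, cut at about 12% in these data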
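Test system – HEK293 line with stable expression of human TRPML3-YFP channel · Control set – carbachol 87 µM final as high control (100%), DMSO as low control (0%) · Signal – Fluo-8 calcium dye fluorescence, ex 470-495, em 515-575 nm · Incubation – 1-h 37 °C dye load, 5-s basal, 120-s post-compound reads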
TRPN1 ag: activates the zebrafish TRPN1 channel; AID 1424; 220,000 compounds, 0.18% hits; HEK293 zebrafish TRPN1-YFP, Fluo-8 calcium fluorescence; 100% = response to 87 µM carbachol; activation, % at 3 µM;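 active = activation above its plate's cutoff, the mean activation of test wells on that plate plus 3 SD, cut at about 19% in these data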
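Assay system: Zebrafish TRPN1-YFP in HEK293 cells | Incubation: Dye loading 1 h at 37 °C, then 30 min room temperature | Measured by: Kinetic Fluo-8 fluorescence, ex 470-495, em 515-575 nm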
LANA-H2B inh: blocks KSHV LANA binding to histone H2A/H2B | Q9QR71 | cell-free LANA-H2A/H2B peptide, fluorescence polarization | inhibition, % (no concentration beside the values) | 320,000 compounds, 0.6% hits; in the data active = inhibition mostly above about 10%, no sharp cut-off; inactive = mostly below about 6.7%
TAAR1 antagonist: human TAAR1 antagonism; inhibition, % at 3 µM; CHO RD-HGA16 TAAR1, Fluo-8 calcium fluorescence, antagonist; AID 624466; Q96RJ0; 360,000 compounds, 1.5% hits;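 active = inhibition above a per-plate cutoff, the mean inhibition of test compounds on that plate plus 3 SD, cut at about 49% in these data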
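Material: RD-HGA16 CHO cells with stable hTAAR1 and Gα16; Dosing: single nominal final test compound concentration of 3 µM; Schedule: seeding 17-24 h prior, 75-min 37 °C, 30-min RT dye loading; Detection: kinetic Fluo-8 calcium fluorescence measurement; Measure: % inhibition from peak post-agonist over basal fluorescence ratio; Benchmarks: vehicle and agonist controls.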
TAAR1 ag: human TAAR1 agonism | Q96RJ0 | CHO RD-HGA16 TAAR1, Fluo-8 calcium fluorescence; vehicle wells 0%, saturating PEA agonist 100% | activation, % at 3 µM | 360,000 compounds, 0.99% hits;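 active = activation above the mean activation of all test compounds in the run plus 3 SD, cut at about 38% in these data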
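Benchmarks: low control DMSO, high control PEA (EC100); System: CHO RD-HGA16 cells carrying human TAAR1 plus Gα16; Detection: Fluo-8 fluorescence, 5 s baseline then 140 s kinetic read; Schedule: 17-24 h plating, Fluo-8 75 min 37 °C, 30 min RT; Read-out basis: % activation from peak over basal fluorescence ratio, DMSO-to-PEA scaled.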
TAAR1 ag conf: human TAAR1 agonism, confirmed; 2,400 compounds, 82% hits; CHO RD-HGA16 TAAR1, Fluo-8 calcium fluorescence; scaled: DMSO 0%, maximal phenethylamine 100%; shares compounds with TAAR1 ag; activation, % at 3 µM;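 active = activation above a cutoff set at the run's mean compound activation plus 3 SD, cut at about 39% in these data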
Ga16 nonsel ag: counter-screen for TAAR1 agonists: nonselective agonists in parental cells | CHO-Ga16 parental, Fluo-8 calcium fluorescence; normalized to maximal ATP response, DMSO zero | shares compounds with TAAR1 ag | 2,400 compounds, 50% hits | activation, % at 3 µM;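 active = activation above the run cutoff, the mean activation over all tested wells plus 3 SD, cut at about 12% in these data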
TAAR1 desensitize: TAAR1 response desensitization, agonist counter-screen; shares compounds with TAAR1 ag; CHO RD-HGA16 hTAAR1, Fluo-8 calcium, beta-PEA response inhibition; inhibition, % at 3 µM; 2,400 compounds, 46% hits; AID 651951;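 active = inhibition above the run cutoff, the mean inhibition of all test compounds plus 3 SD, cut at about 49% in these data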;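 also: beta-PEA stimulus applied at its EC80; loss of beta-PEA calcium signal after compound pretreatment read as receptor desensitization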
Ga16 nonsel ant: nonselective Ga16 antagonist in TAAR1 agonist counter-screen. shares compounds with TAAR1 ag. CHO-Ga16 ATP-induced calcium, Fluo-8 fluorescence. 2,400 compounds, 39% hits. inhibition, % at 3 µM;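 active = inhibition above the plate's mean compound inhibition plus 3 SD, computed per plate, cut at about 22% in these data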
Each line names hits and unclear results; the compound was inactive in the other large screens (follow-up assays come after a bar, where shown); ! = repeats disagree.

O=C(C(=O)N1CCC(CNC(=O)c2sc3ccccc3c2Cl)CC1)c1cccs1	none (no result: GPR7 antagonist, TRPML3 agonist, TRPN1 ag, LANA-H2B inh)
CC(C)C(=O)Nc1ccc(NC(=O)c2cc3ccccc3o2)cc1	TAAR1 ag 54 | TAAR1 ag conf 45 | Ga16 nonsel ag 21 | TAAR1 desensitize 49 | Ga16 nonsel ant 28
COc1ccccc1NC(=O)c1ccc2c(c1)C(=O)N(Cc1ccco1)C2=O	none (no result: TRPML3 agonist, TRPN1 ag)
O=C(NCCc1ccc(Cl)cc1)c1ncn[nH]1	TAAR1 ag 48 | TAAR1 ag conf 46 | Ga16 nonsel ag inactive | TAAR1 desensitize inactive | Ga16 nonsel ant inactive
O=C1c2cccc3c(O)ccc(c23)C(=O)N1Cc1ccco1	TRPML3 agonist 38, TRPN1 ag 79, TAAR1 ag 132 (no result: LANA-H2B inh) | TAAR1 ag conf 158 | Ga16 nonsel ag 188 | TAAR1 desensitize 74 | Ga16 nonsel ant 80
C[C@H]1[C@@H](c2ccccc2)Oc2c(Cl)cccc2S(=O)(=O)N1C	none (no result: GPR7 antagonist, TRPML3 agonist, TRPN1 ag, LANA-H2B inh)
Cc1cc(C)cc(NC(=O)CN2C(=O)NC(C)(c3ccccc3)C2=O)c1 (centres undefined)	none
COc1cccc(CNC(=O)[C@H]2CCCN2C(=O)[C@H]2CCCN2C(=O)N2CCCCC2)c1	none (no result: GPR7 antagonist, TRPML3 agonist, TRPN1 ag, LANA-H2B inh)
COc1cccc(CNC(=O)C2CCN(c3nnc(N4CCCC4=O)s3)CC2)c1	none (no result: TRPML3 agonist, TRPN1 ag)
CC(=O)Nc1ccc(N2C(=O)c3cccc4c(O)ccc(c34)C2=O)cc1	TAAR1 ag 174 (no result: TRPML3 agonist, TRPN1 ag) | TAAR1 ag conf 63 | Ga16 nonsel ag 65 | TAAR1 desensitize inactive | Ga16 nonsel ant 39
CCOc1ccc(NS(=O)(=O)c2ccc(C(=O)NCC(c3ccco3)N(C)C)cc2)cc1 (centres undefined)	TAAR1 ag 89 (no result: GPR7 antagonist, TRPML3 agonist, TRPN1 ag) | TAAR1 ag conf 80 | Ga16 nonsel ag 50 | TAAR1 desensitize inactive | Ga16 nonsel ant 39
C=CCNc1ccc2c(c1)OC[C@H](Cc1ccccc1)NS2(=O)=O	none (no result: GPR7 antagonist, TRPML3 agonist, TRPN1 ag, LANA-H2B inh)
CCCc1c(-c2ccc(Cl)cc2)ncn1CCc1ccccc1OC	TAAR1 antagonist 52, TAAR1 ag 56 (no result: GPR7 antagonist, TRPML3 agonist, TRPN1 ag, LANA-H2B inh) | TAAR1 ag conf 82 | Ga16 nonsel ag 15 | TAAR1 desensitize 83 | Ga16 nonsel ant 26
Cc1cc(NC(=O)Cc2cn(C)c3ccccc23)ccc1Oc1cccnc1	none (no result: GPR7 antagonist, TRPML3 agonist, TRPN1 ag, LANA-H2B inh)
O=C(c1ccc(C(F)(F)F)cc1)N1CCC(=O)N(C(COCc2ccc(Cl)cc2)Cc2ccccc2)CC1 (centres undefined)	none
COc1ccc(OCC(=O)Nc2c(C(=O)N3CCN(C)CC3)oc3ccccc23)cc1	none (no result: TRPML3 agonist, TRPN1 ag)
COc1ccc(Br)cc1CSC(=N)N	TAAR1 ag 46 | TAAR1 ag conf 71 | Ga16 nonsel ag inactive | TAAR1 desensitize inactive | Ga16 nonsel ant inactive
NC(N)=N/N=C/c1c(Cl)cccc1Cl	TAAR1 antagonist 54!, TAAR1 ag 61 | TAAR1 ag conf 88 | Ga16 nonsel ag inactive | TAAR1 desensitize 91 | Ga16 nonsel ant inactive
CCCCc1c(-c2ccccc2OC)ncn1CCc1cccc(Cl)c1	TAAR1 ag 66 (no result: GPR7 antagonist, TRPML3 agonist, TRPN1 ag, LANA-H2B inh) | TAAR1 ag conf 84 | Ga16 nonsel ag 19 | TAAR1 desensitize 83 | Ga16 nonsel ant 34
OC(c1cc(Cl)cc(Cl)c1)c1ncc(-c2cccc(F)c2)[nH]1 (centres undefined)	none (no result: GPR7 antagonist, TRPML3 agonist, TRPN1 ag, LANA-H2B inh)
Cc1cc(=O)oc2c3c(cc(OCC(=O)NCc4cccnc4)c12)OC(C)(C)CC3	none (no result: TRPML3 agonist, TRPN1 ag)
c1ccc2c(c1)CCN(c1nc3cc4c(cc3s1)OCO4)C2	TAAR1 antagonist 61, TAAR1 ag 85 | TAAR1 ag conf 89 | Ga16 nonsel ag inactive | TAAR1 desensitize 82 | Ga16 nonsel ant inactive

Screening results (PubChem BioAssay)
